{"source": "ChEMBL document CHEMBL4680370", "about": "“Discovery of Novel Small-Molecule FAK Activators Promoting Mucosal Healing” (ACS Med Chem Lett, 2021)", "note": "Where “and” joins values, the source holds several entries; their conditions need not be identical. Identical values can stand only once. Calls of active or inactive are those of the source. No cut-off for these calls is given here."}
{"molecular_target": "Focal adhesion kinase 1 (Homo sapiens) (UniProt Q05397)", "sequence (Q05397 2-1052 limits assumed)": "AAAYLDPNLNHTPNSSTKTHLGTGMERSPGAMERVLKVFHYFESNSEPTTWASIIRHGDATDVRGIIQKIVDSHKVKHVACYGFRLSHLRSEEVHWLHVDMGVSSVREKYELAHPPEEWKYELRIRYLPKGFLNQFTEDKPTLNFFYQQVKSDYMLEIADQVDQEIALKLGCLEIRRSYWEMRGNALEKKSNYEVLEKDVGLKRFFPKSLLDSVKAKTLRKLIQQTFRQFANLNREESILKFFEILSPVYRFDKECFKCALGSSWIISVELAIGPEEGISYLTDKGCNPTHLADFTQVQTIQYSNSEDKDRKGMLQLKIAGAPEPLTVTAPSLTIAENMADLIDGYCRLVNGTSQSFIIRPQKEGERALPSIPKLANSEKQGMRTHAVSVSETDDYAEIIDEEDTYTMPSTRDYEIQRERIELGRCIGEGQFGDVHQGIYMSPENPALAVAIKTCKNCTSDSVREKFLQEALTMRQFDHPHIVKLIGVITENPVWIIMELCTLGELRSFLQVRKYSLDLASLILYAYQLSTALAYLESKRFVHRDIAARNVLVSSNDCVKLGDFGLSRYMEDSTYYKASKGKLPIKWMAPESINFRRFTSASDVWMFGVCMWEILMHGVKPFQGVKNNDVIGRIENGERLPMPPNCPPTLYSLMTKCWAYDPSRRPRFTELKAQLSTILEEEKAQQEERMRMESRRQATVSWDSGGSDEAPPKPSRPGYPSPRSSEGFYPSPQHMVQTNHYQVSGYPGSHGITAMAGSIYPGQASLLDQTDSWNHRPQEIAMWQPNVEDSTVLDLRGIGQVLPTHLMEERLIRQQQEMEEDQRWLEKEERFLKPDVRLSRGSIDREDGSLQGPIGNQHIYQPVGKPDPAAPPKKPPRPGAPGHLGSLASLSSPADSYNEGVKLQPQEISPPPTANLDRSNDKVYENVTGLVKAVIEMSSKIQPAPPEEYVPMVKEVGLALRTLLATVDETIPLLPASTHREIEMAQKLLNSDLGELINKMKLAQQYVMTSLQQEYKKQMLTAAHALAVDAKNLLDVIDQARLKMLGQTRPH", "test": "Activation of FAK in human Caco-2 cells assessed as increase in FAK Tyr397 phosphorylation at 10 nM incubated for 1 hr by Western blot analysis", "assay_type": "cell-based", "conditions": "filed as activator", "method_in_brief": "(§1)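 Caco-2 cells were exposed to compound at 10 nM, with DMSO vehicle as control. At least eight separate experiments were run and the data pooled, reported as mean ± standard error.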"}
{"smiles": "O=C(Nc1cc(C(F)(F)F)ccc1N1CCOCC1)N1CCCC1c1ccccc1", "note": "(centres undefined)", "Activity": "Active"}
{"smiles": "O=C(Nc1cc(C(F)(F)F)ccc1N1CCOCC1)N1CCCC1c1ccncc1", "note": "(centres undefined)", "Activity": "Active"}
{"smiles": "O=C(Nc1cc(C(F)(F)F)ccc1N1CCOCC1)N1CCCC1C1CCCCC1", "note": "(centres undefined)", "Activity": "Active"}
{"smiles": "COc1ccc(C(CNC(=O)Nc2cc(C(F)(F)F)ccc2N2CCOCC2)N(C)C)cc1", "note": "(centres undefined)", "Activity": "Active"}
{"tested_on": "not listed separately", "test": "Toxicity in C57BL/6 mouse assessed as body weight at 900 ug/kg, ip administered for every 6 hrs for 3 days and measured on day 4 (reference value: 9.16 +/- 0.62 %)", "assay_type": "organism-based", "conditions": "in vivo, 0.9 mg/kg, dose 900 µg/kg", "units": {"Activity": "%"}}
{"smiles": "O=C(Nc1cc(C(F)(F)F)ccc1N1CCOCC1)N1CCCC1c1ccncc1", "note": "(centres undefined)", "Activity": 6.33}
{"tested_on": "Caco-2", "test": "Induction of wound closure in human Caco-2 cells at 10 nM in presence of hydroxyurea measured upto 24 hrs by inverted light microscopy based wound healing assay", "assay_type": "functional, cell-based", "conditions": "time hrs <=24"}
{"smiles": "O=C(Nc1cc(C(F)(F)F)ccc1N1CCOCC1)N1CCCC1c1ccccc1", "note": "(centres undefined)", "Activity": "Active"}
{"smiles": "O=C(Nc1cc(C(F)(F)F)ccc1N1CCOCC1)N1CCCC1c1ccncc1", "note": "(centres undefined)", "Activity": "Active"}
{"smiles": "O=C(Nc1cc(C(F)(F)F)ccc1N1CCOCC1)N1CCCC1C1CCCCC1", "note": "(centres undefined)", "Activity": "Active"}
{"smiles": "COc1ccc(C(CNC(=O)Nc2cc(C(F)(F)F)ccc2N2CCOCC2)N(C)C)cc1", "note": "(centres undefined)", "Activity": "Active"}
{"tested_on": "not listed separately", "test": "Tmax in C57BL/6 mouse at 900 ug/kg, ip measured upto 12 hrs by LC-MS/MS analysis", "assay_type": "ADME, organism-based", "conditions": "in vivo, 0.9 mg/kg, dose 900 µg/kg", "method_in_brief": "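Single intraperitoneal dose of 900 μg/kg in C57BL/6 mice. Compound was first dissolved in DMSO, then diluted in 100 μL normal saline (final DMSO 2.5% in the injected solution). Plasma concentration was followed over time after dosing.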", "units": {"Tmax": "h"}}
{"smiles": "O=C(Nc1cc(C(F)(F)F)ccc1N1CCOCC1)N1CCCC1c1ccncc1", "note": "(centres undefined)", "Tmax": 1}
{"tested_on": "Mus musculus", "test": "Antiinflammatory activity against ischemic jejunal ulcer C57BL/6J mouse model assessed as ulcer area at 900 ug/kg, ip administered for every 6 hrs for 3 days and measured on day 4 by imaging analysis (reference value: 3.26 +/- 0.47 mm2)", "conditions": "dose 900 µg/kg; time 4 day", "units": {"Activity": "mm2"}}
{"smiles": "O=C(Nc1cc(C(F)(F)F)ccc1N1CCOCC1)N1CCCC1c1ccncc1", "note": "(centres undefined)", "Activity": 1.57}
{"molecular_target": "Focal adhesion kinase 1 (Homo sapiens) (UniProt Q05397)", "test": "Activation of FAK in human Caco-2 cells assessed as increase in FAK Tyr397 phosphorylation incubated for 1 hr by Western blot analysis", "assay_type": "cell-based", "conditions": "filed as activator, dose 10-1000 nM"}
{"smiles": "O=C(Nc1cc(C(F)(F)F)ccc1N1CCOCC1)N1CCCC1c1ccccc1", "note": "(centres undefined)", "Activity": "Dose-dependent effect"}
{"smiles": "O=C(Nc1cc(C(F)(F)F)ccc1N1CCOCC1)N1CCCC1c1ccncc1", "note": "(centres undefined)", "Activity": "Dose-dependent effect"}
{"smiles": "O=C(Nc1cc(C(F)(F)F)ccc1N1CCOCC1)N1CCCC1C1CCCCC1", "note": "(centres undefined)", "Activity": "Dose-dependent effect"}
{"smiles": "COc1ccc(C(CNC(=O)Nc2cc(C(F)(F)F)ccc2N2CCOCC2)N(C)C)cc1", "note": "(centres undefined)", "Activity": "Dose-dependent effect"}
{"molecular_target": "Focal adhesion kinase 1 (Homo sapiens) (UniProt Q05397)", "test": "Activation of FAK in human Caco-2 cells assessed as fold increase in FAK Tyr397 phosphorylation at 10 nM incubated for 1 hr by Western blot analysis relative to control", "assay_type": "cell-based", "conditions": "filed as activator", "method_in_brief": "as §1"}
{"smiles": "CN1CCN(c2ccc(C(F)(F)F)cc2NC(=O)N2CCCC2c2ccncc2)CC1", "note": "(centres undefined)", "fold change (FC)": 0.9}
{"smiles": "O=C(Nc1cc(C(F)(F)F)ccc1N1CCOCC1)N1CCCC1c1ccc(O)cc1", "note": "(centres undefined)", "fold change (FC)": 1.1}
{"smiles": "O=C(Nc1cc(C(F)(F)F)ccc1N1CCOCC1)N1CCCC1c1ccccc1", "note": "(centres undefined)", "fold change (FC)": 1.4}
{"smiles": "CC1CN(c2ccc(C(F)(F)F)cc2NC(=O)N2CCCC2c2ccncc2)CC(C)O1", "note": "(centres undefined)", "fold change (FC)": 1}
{"smiles": "O=C(Nc1cc(C(F)(F)F)ccc1N1CCOCC1)N1CCCC1c1ccncc1", "note": "(centres undefined)", "fold change (FC)": "1.5 and 1"}
{"smiles": "O=C(Nc1cc(C(F)(F)F)ccc1N1CCS(=O)(=O)CC1)N1CCCC1c1ccncc1", "note": "(centres undefined)", "fold change (FC)": 1}
{"smiles": "CN(C)C(CNC(=O)Nc1cc(C(F)(F)F)ccc1N1CCOCC1)c1ccccc1", "note": "(centres undefined)", "fold change (FC)": 1}
{"smiles": "O=C(Nc1ccccc1N1CCOCC1)N1CCCC1c1ccncc1", "note": "(centres undefined)", "fold change (FC)": 1.1}
{"smiles": "COc1ccc(C(CNC(=O)Nc2cc(C(F)(F)F)ccc2N2CCOCC2)N(C)C)cc1", "note": "(centres undefined)", "fold change (FC)": 1.4}
